# Screening results from PubChem BioAssay.
# Shown are actives, neighbours in structure and some others; about 0.89% of the full set was active somewhere.
# PG9 binder: PG9 antibody binding by small molecule; TR-FRET gp120-PG9 antibody binding; inhibition, % at 6.7 µM; actives 0.43% (n = 360,000); in the data active = inhibition above about 8.5%
# iPSC survival up: enhancers of human iPSC single-cell survival | hiPSC single-cell survival, ATPlite luminescence; 100% = ROCK inhibitor wells, 0% = DMSO | survival enhancement, % at 20 µM | actives 0.044% (n = 360,000) | AID 602274; in the data active = survival enhancement above about 18%;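 note: cells exposed to compounds for 16 hours before the ATP read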
# ABCB6 inh 2: human ABCB6 transporter inhibition | Q9NP58 | K562-ABCB6 porphyrin accumulation, flow cytometry, 1 h; hits give low values | fluorescence ratio to DMSO, % at 10 µM | actives 0.19% (n = 360,000) | AID 602162;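 active = fluorescence ratio to DMSO below 75%, the collection mean minus 3 SD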;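 note: signal is porphyrin accumulated inside mitochondria; lower ratio means ABCB6 inhibition with less porphyrin fluorescence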
# Arr AP2 block: human beta-arrestin and AP2 interaction inhibition | inhibition, % at 10 µM | FITC-arrestin peptide / GST-AP2 beads, flow cytometry; AP2 beta2 appendage carries R879A mutation | actives 0.31% (n = 340,000);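 active = inhibition above a set limit, near 3 SD of compounds lacking own fluorescence, cut at about 54% in these data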
#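 System: GST-AP2 R879A glutathione beads; medium: PBS, Tween 20 0.05%, BSA 0.1%; reagent: fluorescein-tagged arrestin peptide at 50 nM final; schedule: pre-incubation 12 min, peptide binding 1 h, room temperature; detection: flow cytometry, FL1 (488/535 nm); read-out: inhibition as reduced fluorescein signal on beads, percent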
# Arr AP2 CP1: inhibitors of human beta-arrestin and AP2 interaction; AID 504908; actives 2% (n = 1,300); shares compounds with Arr AP2 block; inhibition, % at 10 µM; GST-AP2 beads, FITC arrestin peptide binding, flow cytometry; GST-fused beta2-adaptin appendage, R879A mutant;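 active = inhibition above a set limit, roughly 3 SD of non-fluorescent compound noise, cut at about 38% in these data; inactive = inhibition at or below that limit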;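 note: loss of bead fluorescence from 50 nM FITC arrestin peptide bound to appendage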
# GST-FITC bead: counter-screen for beta-arrestin AP2 inhibitors: GST-GSH bead binding | inhibition, % at 10 µM | AID 588338 | actives 2% (n = 1,300) | shares compounds with Arr AP2 block | GST-fluorescein binding to GSH beads, fluorescence;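 active = inhibition above 50%, about 3 SD of the inhibition seen with non-fluorescent compounds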;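 note: fluorescein maleimide labelled GST captured on 4 micron glutathione beads; higher means more loss of bead fluorescence from quenching or blocked binding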
# Hits are given with their value; i = inactive; nt = no result shown.
SMILES,PG9 binder,iPSC survival up,ABCB6 inh 2,Arr AP2 block,others
CC(C)N(Cc1ccccc1)S(=O)(=O)c1n[nH]c(C(C)(C)C)n1,i,nt,nt,nt,
CCOc1ccccc1C(=O)Nc1cc2c(cc1N1CCCC1)n(CC)c(=O)n2CC,i,i,i,i,Arr AP2 CP1=i;GST-FITC bead=i
Cc1ccc(CCCNC(=O)C2CCC(=O)N(Cc3cccc(F)c3)C2)cc1 (stereo not given),i,i,i,i,Arr AP2 CP1=i;GST-FITC bead=i
Cc1nc(NCCN2CCOCC2)c2oc3ccccc3c2n1,i,i,i,55,Arr AP2 CP1=i;GST-FITC bead=i
C=CCN1[C@H](C)[C@H](c2ccccc2)Oc2cc(Br)ccc2S1(=O)=O,i,nt,nt,nt,
CCC[C@@H](NS(=O)(=O)c1ccc(C)cc1)C(=O)Oc1ccc2c3c(c(=O)oc2c1)CCC3,i,i,i,57,Arr AP2 CP1=i;GST-FITC bead=i
COCc1[nH]nc2c1C(c1ccc(C)cc1)N(Cc1ccccc1)C2=O (stereo not given),i,nt,nt,nt,
CCSc1nnc(NC(=O)C2C3CCC(C3)C2C(=O)O)s1 (stereo not given),i,i,i,60,Arr AP2 CP1=i;GST-FITC bead=i
Cc1c(C(=O)Nc2cc(F)ccc2F)sc2nc3n(c(=O)c12)CCCCC3,i,i,i,i,
COC(=O)c1cc2c(c3c4cc(F)ccc4n(S(=O)(=O)c4ccc(C)cc4)c13)C(=O)N(Cc1ccc(N(C)C)cc1)C2,i,nt,nt,nt,
O=C(Cn1nnc(N2CCCCC2)n1)NN=Cc1ccccc1O,i,nt,nt,nt,
CN(C)c1ccc(-c2ccnc3c2CC(C)(C(=O)Nc2ccc(Cl)c(C(F)(F)F)c2)O3)cc1 (stereo not given),i,20,i,nt,
CCC(/C=C1\Sc2ccc(OC)cc2N1CCO)=C\c1sc2ccc(OC)cc2[n+]1CCO,i,i,i,77,
COc1ccc(CCN2CC(C(=O)NCCc3ccc(F)cc3)CCC2=O)cc1 (stereo not given),i,i,i,i,Arr AP2 CP1=i;GST-FITC bead=i
Cn1c(=O)[nH]c(=O)c2c1nc(SCCN1CCOCC1)n2CCCc1ccccc1,19,i,i,i,
Cc1cc(C)c(C#N)c(N2CCN(Cc3ccc4c(c3)OCO4)CC2)n1,i,i,i,i,
CCn1c(=O)n(CC)c2cc(N3CCCC3)c(NC(=O)c3cc(Cl)ccc3OC)cc21,i,i,i,54,Arr AP2 CP1=i;GST-FITC bead=i
NC(=O)C[n+]1cccc(C(=O)Nc2ccccc2)c1,i,i,i,66,Arr AP2 CP1=i;GST-FITC bead=i
COc1ccc(C(NC(=O)/C=C\c2ccco2)c2ccc(OC)c(OC)c2)cc1 (stereo not given),i,i,61,i,
CCOC(=O)c1c(-c2ccc(F)cc2)csc1NC(=O)C1CC=CCC1C(=O)O (stereo not given),i,i,i,i,
Cc1cc(/C=C2/NC(=O)N(Cc3ccccc3F)C2=O)c(C)n1-c1ccccn1,i,i,i,88,Arr AP2 CP1=i;GST-FITC bead=72
COc1ccc(OC)c(S(=O)(=O)NCC2CCN(C(=O)C(=O)c3cc4ccccc4o3)CC2)c1,i,nt,nt,nt,
O=C(CSc1nc2ccccc2nc1SCC(=O)N1CCCCC1)N1CCCCC1,22,i,i,i,
CC/C(=N\NC(=S)NC(C)C)c1ccc(OC)c(OC)c1,i,i,i,56,Arr AP2 CP1=i;GST-FITC bead=i
O=C1c2ccccc2C(=O)N1Cc1ccco1,i,i,i,i,
SMILES,PG9 binder,iPSC survival up,ABCB6 inh 2,Arr AP2 block,others
Cc1cccc(NC(=O)CN2CCN(C(=O)c3ccc(-c4nc5ccccc5s4)o3)CC2)c1C,i,i,i,59,Arr AP2 CP1=i;GST-FITC bead=i
O=C(CNC(=O)c1ccccc1)OC(C(=O)Nc1cc(C(F)(F)F)ccc1Cl)c1ccccc1 (stereo not given),i,18.6,i,i,
COc1ccccc1CN1CC(C(=O)NCc2cc(F)cc(C(F)(F)F)c2)CCC1=O (stereo not given),i,i,i,i,Arr AP2 CP1=i;GST-FITC bead=i
CCCCOc1ccc(C(=O)OCC(=O)c2c(N)n(C)c(=O)n(C)c2=O)cc1,i,i,i,i,Arr AP2 CP1=i;GST-FITC bead=i
CCc1nnc(NC(=O)Cc2cc(OC)c(OC)c(OC)c2)s1,i,i,i,71,Arr AP2 CP1=i;GST-FITC bead=i
Cn1c(=O)[nH]c(=O)c2c1nc(N1CCCCCC1)n2Cc1cccc2ccccc12,i,i,i,100,Arr AP2 CP1=i;GST-FITC bead=i
Cc1c(N(C(=O)c2cnccn2)C2(C(=O)NC3CCCC3)CCCCC2)c(=O)n(-c2ccccc2)n1C,i,i,i,56,Arr AP2 CP1=i;GST-FITC bead=i
CCOC(=O)C(=O)Nc1cc(C)nn1-c1nc2ccccc2[nH]1,i,i,i,i,
CCOc1ccc(C2C(C(=O)c3ccco3)=C(O)C(=O)N2CCCn2ccnc2)cc1 (stereo not given),i,i,i,i,
CC1CCCN(CCCNC(=O)c2ccc3c(c2)N(Cc2ccccc2F)C(=O)c2ccccc2S3(=O)=O)C1 (stereo not given),i,i,i,59,Arr AP2 CP1=i;GST-FITC bead=i
O=C(CN1C(=O)NC2(CCOc3ccccc32)C1=O)c1ccc(Cl)cc1 (stereo not given),i,i,i,i,
Cc1ccc2nc3c(c(C(=O)OCC(=O)NC4CCS(=O)(=O)C4)c2c1)CCCC3 (stereo not given),i,i,i,57,Arr AP2 CP1=i;GST-FITC bead=i
Cc1ccc(C(=O)Nc2cc3c(cc2N2CCCCC2)n(C)c(=O)n3C)cc1,nt,i,i,i,Arr AP2 CP1=i;GST-FITC bead=i
Cc1nn(Cc2ccc(Cl)cc2Cl)c(Cl)c1/C=C/C(=O)OCC(=O)NCC(F)(F)F,i,i,i,81,Arr AP2 CP1=i;GST-FITC bead=i
C=CCCC1CN(Cc2ccc(OC)cc2)S(=O)(=O)c2c(cccc2N2CCCCC2)O1 (stereo not given),i,nt,nt,nt,
Cn1c(N)c(C(=O)COC(=O)c2ccccc2C(=O)c2ccccc2)c(=O)n(C)c1=O,i,i,i,i,
CCCCc1cc(=O)oc2c(CN3CCN(C)CC3)c(O)ccc12,i,i,i,54,Arr AP2 CP1=i;GST-FITC bead=i
O=C(NCCN1CCCC1=O)C1CCC(=O)N(CCc2cccc(F)c2)C1 (stereo not given),i,i,i,59,Arr AP2 CP1=i;GST-FITC bead=i
COc1ccc(C(=O)NC(=S)Nc2ccc(CN3CCOCC3)cc2)cc1OC,i,i,i,i,
Cn1c(SCC(=O)Nc2ccc(Cl)cc2)nnc1C1CC1,i,i,i,i,
Cc1nc(=S)c2ccccc2[nH]1,i,i,i,i,
CC(=O)C1=C(C)N(Cc2ccc(F)cc2)C(=S)NC1c1ccc(Br)cc1 (stereo not given),i,nt,nt,nt,
CCN1/C(=C/C=C/C=C/C=C/c2sc3ccccc3[n+]2CC)Sc2ccccc21,i,i,i,55,Arr AP2 CP1=i;GST-FITC bead=i
O=C(NCCc1ccccc1Cl)[C@@H]1CCCN1C(=O)[C@H](Cc1cccnc1)NC(=O)N1CCOCC1,i,nt,nt,nt,
CC(=O)C1=C(O)C(=O)N(c2ccc(S(N)(=O)=O)cc2)C1c1ccc([N+](=O)[O-])cc1 (stereo not given),i,i,i,97,Arr AP2 CP1=i;GST-FITC bead=i
SMILES,PG9 binder,iPSC survival up,ABCB6 inh 2,Arr AP2 block,others
Nc1ccc(Nc2ccccc2)c(Cl)c1,i,i,i,71,Arr AP2 CP1=i;GST-FITC bead=i
O=C(N[C@H](C(=O)N1CCC[C@H]1C(=O)NCCc1ccccc1Cl)C1CCCCC1)c1ccc(Cl)c(Cl)c1,i,nt,nt,nt,
O=C(/C=C/c1ccc(Cl)cc1)NC(=S)Nc1ccc(CN2CCOCC2)cc1,i,i,i,105,Arr AP2 CP1=i;GST-FITC bead=i
Cc1ccc2[nH]c(=O)c3cc(C(=O)N(C)c4ccc(C)c(C)c4)sc3c2c1,i,i,i,58,Arr AP2 CP1=i;GST-FITC bead=i
Cc1cc(NC(=O)c2cccs2)n(-c2nc3ccccc3[nH]2)n1,i,i,i,76,Arr AP2 CP1=i;GST-FITC bead=i
OC(c1ccccc1)(c1ccccc1)C1CCN(CCCOc2ccc(C(F)(F)F)cc2)CC1,i,nt,nt,nt,
